Calls of active or inactive are those of the source. The rule behind the calls is not given here.
System: not listed separately
Assay: Cytotoxicity against human H1299 cells assessed as reduction in colony formation at 5 uM after 7 days
Format: functional
Conditions: NCI-H1299, 168 h, read-out: INH
Method in brief: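 H1299 cells seeded at 200 cells/well, attached overnight, then exposed to 5 μM compound or equal volume DMSO. After 7 days, fixed with 20% methanol and stained with 0.1% crystal violet; percent survival scored versus DMSO control.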

SMILES	inhibition at 5 µM [%]
CC(C)c1ccccc1-c1nc(NCc2ccc(-c3cccnc3)cc2)c2occc2n1	> 70
Cc1cnc(-c2ccccc2C(C)C)nc1NCC1CCN(c2cccnc2)CC1	> 70
COc1cnc(-c2ccccc2C(C)C)nc1NCc1ccc(-c2cccnc2)cc1	> 70
Cc1cnc(-c2ccccc2C(C)C)nc1NCc1ccc(-n2ccnc2)cc1	> 70

System: Liver microsome
Assay: Half life in rat liver microsomes in presence of NADPH
Format: ADME
Conditions: not given
Method in brief: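 Rat liver microsomes with NADPH; half-life in minutes.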

SMILES	t1/2 [min]
Cc1cnc(-c2ccccc2C(C)C)nc1NCc1ccc(-c2cccnc2)cc1	5.8
Cc1cnc(-c2ccccc2C2COC2)nc1NCc1ccc(-n2ccnn2)cc1	> 30
Cc1cnc(-c2ccccc2C2CC2)nc1NCc1ccc(-c2cccnc2)cc1	6.2
Cc1cnc(-c2ccccc2C(C)C)nc1NC(C)(C)c1ccc(-n2ccnn2)cc1	22
[2H]C([2H])(Nc1nc(-c2ccccc2C(C)C)ncc1C)c1ccc(-n2ccnn2)cc1	12
[2H]C([2H])([2H])C([2H])(c1ccccc1-c1ncc(C)c(NC(C)(C)c2ccc(-n3ccnn3)cc2)n1)C([2H])([2H])[2H]	10
[2H]C([2H])([2H])C(c1ccccc1-c1ncc(C)c(NCc2ccc(-n3ccnn3)cc2)n1)C([2H])([2H])[2H]	7.9
Cc1cnc(-c2ccccc2C2CCC2)nc1NCc1ccc(-n2ccnn2)cc1	5.1
Cc1cnc(-c2ccccc2C2COC2)nc1NCc1ccc(-c2cccnc2)cc1	> 30
[2H]C([2H])([2H])C([2H])(c1ccccc1-c1ncc(C)c(NCc2ccc(-n3ccnn3)cc2)n1)C([2H])([2H])[2H]	9.5
[2H]C([2H])(Nc1nc(-c2ccccc2C([2H])(C([2H])([2H])[2H])C([2H])([2H])[2H])ncc1C)c1ccc(-n2ccnn2)cc1	13
Cc1cnc(-c2ccccc2C(F)F)nc1NCc1ccc(-n2ccnn2)cc1	21

Target: Ubiquitin carboxyl-terminal hydrolase 1/WD repeat-containing protein 48 (Homo sapiens, UniProt O94782)
Sequence (O94782 whole entry): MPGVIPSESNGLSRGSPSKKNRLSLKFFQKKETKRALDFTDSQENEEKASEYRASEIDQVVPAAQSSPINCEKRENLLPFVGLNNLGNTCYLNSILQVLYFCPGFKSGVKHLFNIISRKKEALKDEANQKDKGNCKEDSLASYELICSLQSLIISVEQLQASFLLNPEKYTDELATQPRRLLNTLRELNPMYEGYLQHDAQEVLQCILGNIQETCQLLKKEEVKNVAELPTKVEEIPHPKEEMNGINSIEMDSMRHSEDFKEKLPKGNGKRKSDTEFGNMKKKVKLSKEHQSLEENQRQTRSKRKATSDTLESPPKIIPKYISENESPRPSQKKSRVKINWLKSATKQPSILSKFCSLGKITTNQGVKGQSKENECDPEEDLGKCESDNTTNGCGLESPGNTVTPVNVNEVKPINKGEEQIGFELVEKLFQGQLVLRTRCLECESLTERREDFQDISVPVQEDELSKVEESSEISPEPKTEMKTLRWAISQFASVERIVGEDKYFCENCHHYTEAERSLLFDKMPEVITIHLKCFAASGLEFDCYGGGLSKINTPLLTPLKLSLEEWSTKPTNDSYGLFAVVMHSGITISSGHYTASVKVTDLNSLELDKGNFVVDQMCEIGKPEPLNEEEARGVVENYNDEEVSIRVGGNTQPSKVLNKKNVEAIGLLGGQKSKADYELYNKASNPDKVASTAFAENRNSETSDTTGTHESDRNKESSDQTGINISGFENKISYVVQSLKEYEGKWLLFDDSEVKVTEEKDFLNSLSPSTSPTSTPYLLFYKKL
Sequence (Q8TAF3 whole entry, further chain): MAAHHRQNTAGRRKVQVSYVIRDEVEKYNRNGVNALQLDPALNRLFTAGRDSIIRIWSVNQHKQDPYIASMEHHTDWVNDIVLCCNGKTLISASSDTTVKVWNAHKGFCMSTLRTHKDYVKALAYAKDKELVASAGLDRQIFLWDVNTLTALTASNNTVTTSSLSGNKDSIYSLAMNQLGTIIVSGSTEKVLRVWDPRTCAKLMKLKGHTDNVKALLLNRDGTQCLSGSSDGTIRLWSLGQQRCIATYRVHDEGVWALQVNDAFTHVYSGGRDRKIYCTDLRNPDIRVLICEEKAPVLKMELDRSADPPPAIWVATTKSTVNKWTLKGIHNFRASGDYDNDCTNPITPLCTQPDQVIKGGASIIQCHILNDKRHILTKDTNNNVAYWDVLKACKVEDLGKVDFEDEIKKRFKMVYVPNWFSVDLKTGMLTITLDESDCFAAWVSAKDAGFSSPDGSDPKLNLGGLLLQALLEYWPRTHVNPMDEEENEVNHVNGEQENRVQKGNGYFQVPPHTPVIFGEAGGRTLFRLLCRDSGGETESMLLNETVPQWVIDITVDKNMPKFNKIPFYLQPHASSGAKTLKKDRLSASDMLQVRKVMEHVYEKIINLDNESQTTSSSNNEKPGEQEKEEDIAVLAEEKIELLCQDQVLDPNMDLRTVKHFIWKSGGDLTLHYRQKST
Assay: Inhibition of human USP1/UAF1 using ubiquitin-rhodamine110 substrate by fluorescence assay
Conditions: not given

SMILES	IC50 [nM]
Cc1cnc(-c2ccccc2C(C)C)nc1NCc1ccc(-c2cccnc2)cc1	70
CC(C)c1ccccc1-c1nc(NCc2ccc(-c3cccnc3)cc2)c2ccccc2n1	180
FC(F)(F)c1cc(-c2ccc(CNc3nc(-c4ccccc4C(F)(F)F)nc4ccccc34)cc2)ccn1	4900
Fc1ccc(CNc2nc(-c3ccccc3C(F)(F)F)nc3ccccc23)cc1	3400
CC(C)c1ccccc1-c1ncc(N(C)C)c(NCc2ccc(-c3cccnc3)cc2)n1	190
FC(F)(F)c1ccccc1-c1nc(NCc2ccc(-c3cncnc3)cc2)c2ccccc2n1	3000
CC(C)c1ccccc1-c1nc(NCc2ccc(-c3cccnc3)cc2)c2occc2n1	80
CSc1cnc(-c2ccccc2C(C)C)nc1NCc1ccc(-c2cccnc2)cc1	110
Cc1cnc(-c2ccccc2C(C)C)nc1NCC1CCN(c2cccnc2)C1 (centres undefined)	800
Cc1cnc(-c2ccccc2C(C)C)nc1NCc1ccc(-c2ccnc(C(F)(F)F)c2)cc1	320
Cc1cnc(-c2ccccc2C2CC2)nc1NCc1ccc(-c2cccnc2)cc1	180
CC(=O)c1ccccc1-c1ncc(C)c(NCc2ccc(-c3cccnc3)cc2)n1	8700
Cc1cnc(-c2ccccc2C(C)C)nc1NCc1ccc(-c2ccc(F)nc2)cc1	80
FC(F)(F)c1ccccc1-c1nc(NCc2ccc(-c3ccncc3)cc2)c2ccccc2n1	1900
O=[N+]([O-])c1ccccc1-c1nc(NCc2ccc(-c3cccnc3)cc2)c2ccccc2n1	7800
Cc1cnc(-c2ccccc2C(C)C)nc1NC(C)(C)c1ccc(-n2ccnn2)cc1	590
FC(F)(F)c1ccccc1-c1nc(NCc2ccc(-c3ccc(Cl)c(Cl)c3)cc2)c2ccccc2n1	2200
FC(F)(F)c1ccccc1-c1nc(NCc2ccc3c(c2)OCO3)c2ccccc2n1	8400
FC(F)(F)c1ccccc1-c1nc(NCc2ccc(-c3ccccc3)cc2)c2ccccc2n1	3700
CC(C)c1ccccc1-c1nc(NCc2ccc(-c3cccnc3)cc2)c2nc[nH]c2n1	120
Cc1cnc(-c2ccccc2C(C)O)nc1NCc1ccc(-c2cccnc2)cc1 (centres undefined)	2000
Cc1ccc(N2CCC(CNc3nc(-c4ccccc4C(C)C)ncc3C)CC2)cn1	90
Cc1cnc(-c2ccccc2C(C)C)nc1NCc1cccnc1	1300
Cc1cnc(-c2ccccc2C(C)C)nc1NCC1CCN(c2cccnc2)CC1	80

SMILES	IC50 [nM]
FC(F)(F)c1ccccc1-c1nc(NCC#Cc2cccnc2)c2ccccc2n1	8900
FC(F)(F)c1ccccc1-c1nc(NCc2ccc(-c3ccc(Cl)cc3)cc2)c2ccccc2n1	3600
Cc1cccc(C(CO)Nc2nc(-c3ccccc3C(C)C)ncc2C)c1 (centres undefined)	21000
Brc1ccccc1-c1nc(NCc2ccc(-c3cccnc3)cc2)c2ccccc2n1	1600
[2H]C([2H])([2H])C([2H])(c1ccccc1-c1ncc(C)c(NC(C)(C)c2ccc(-n3ccnn3)cc2)n1)C([2H])([2H])[2H]	760
CC(C)c1ccccc1-c1nc(NCc2ccc(-c3cccnc3)cc2)c2sccc2n1	110
Cc1cnc(-c2ccccc2C(C)C)nc1NCC1CCN(C2COC2)CC1	13600
CC(C)c1ccccc1-c1nc(NCc2ccc(-c3cccnc3)cc2)c2cccn2n1	260
FC(F)c1ccccc1-c1nc(NCc2ccc(-c3cccnc3)cc2)c2ccccc2n1	1400
CC(C)c1ccccc1-c1nccc(NCc2ccc(-c3cccnc3)cc2)n1	150
CC(C)c1ccccc1-c1nc2c(c(NCc3ccc(-c4cccnc4)cc3)n1)CCC2	160
Cc1cnc(-c2ccccc2C2CCC2)nc1NCc1ccc(-n2ccnn2)cc1	180
CC(C)c1ccccc1-c1nc(NCc2ccc(-c3cccnc3)cc2)c2ccsc2n1	280
FC(F)(F)c1ccccc1-c1nc(NCc2ccc(C3CCCCC3)cc2)c2ccccc2n1	9800
Cc1ccc(-c2ccc(CNc3nc(-c4ccccc4C(C)C)ncc3C)cc2)cn1	50
Cc1ccccc1-c1nc(NCc2ccc(-c3cccnc3)cc2)c2ccccc2n1	1100
Cc1cc(NCc2ccc(-c3cccnc3)cc2)nc(-c2ccccc2C(C)C)n1	210
CCc1ccccc1-c1nc(NCc2ccc(-c3cccnc3)cc2)c2ccccc2n1	780
CC(C)c1ccccc1-c1nc2c(c(NCc3ccc(-c4cccnc4)cc3)n1)CCNC2	860
CC(C)c1ccccc1-c1ncc(F)c(NCc2ccc(-c3cccnc3)cc2)n1	110
FC(F)(F)c1ccccc1-c1nc(NCc2ccc(-c3cccnc3)cc2)c2ccccc2n1	1100
FC(F)(F)c1ccc(CNc2nc(-c3ccccc3C(F)(F)F)nc3ccccc23)cc1	8900
FC(F)(F)c1ccccc1-c1nc(NCc2ccccc2)c2ccccc2n1	3100
COc1cnc(-c2ccccc2C(C)C)nc1NCc1ccc(-c2cccnc2)cc1	70

SMILES	IC50 [nM]
Fc1ccccc1-c1nc(NCc2ccc(-c3cccnc3)cc2)c2ccccc2n1	6500
N#Cc1ccc(CNc2nc(-c3ccccc3C(F)(F)F)nc3ccccc23)cc1	5700
Cc1cnc(-c2ccccc2C(C)C)nc1NCC1CCN(c2cnccn2)CC1	140
Cc1ccc(CNc2nc(-c3ccccc3C(F)(F)F)nc3ccccc23)s1	5100
FC(F)(F)c1ccccc1-c1nc(NCc2ccc(Cl)c(Cl)c2)c2ccccc2n1	10400
FC(F)(F)c1ccccc1-c1nc(NCc2cccs2)c2ccccc2n1	7900
CC(C)c1ccccc1-c1ncc(N)c(NCc2ccc(-c3cccnc3)cc2)n1	310
FC(F)(F)c1ccccc1-c1nc(NCc2ccc(Cl)cc2)c2ccccc2n1	4800
Cc1cnc(-c2ccccc2CO)nc1NCc1ccc(-c2cccnc2)cc1	10500
FC(F)(F)c1ccccc1-c1nc(NCc2ccc(-c3cccc(Cl)c3)cc2)c2ccccc2n1	2700
COc1ccc(CNc2nc(-c3ccccc3C(F)(F)F)nc3ccccc23)cc1	6200
Cc1cnc(-c2ccccc2C(C)C)nc1NCc1cccs1	270
Cc1nc(-c2ccccc2C(C)C)nc(NCc2ccc(-c3cccnc3)cc2)c1C	120
Cc1cnc(-c2ccccc2C(C)C)nc1NCc1ccc(-c2nnn[nH]2)cc1	5900
Cc1cnc(-c2ccccc2C(F)F)nc1NCc1ccc(-n2ccnn2)cc1	820
CC(C)c1ccccc1-c1nc2c(c(NCc3ccc(-c4cccnc4)cc3)n1)CNC2	2900
Cc1cnc(-c2ccccc2C(C)C)nc1NCC1CN(c2cccnc2)C1	21700
Cc1cccc(CNc2nc(-c3ccccc3C(C)C)ncc2C)c1	130
FC(F)(F)c1ccccc1-c1nc(NCc2ccc(N3CCOCC3)cc2)c2ccccc2n1	10400
Cc1cnc(-c2ccccc2C(C)C)nc1NCc1ccc(-n2ccnc2)cc1	300
COc1ccccc1-c1nc(NCc2ccc(-c3cccnc3)cc2)c2ccccc2n1	940
Clc1ccccc1-c1nc(NCc2ccc(-c3cccnc3)cc2)c2ccccc2n1	2100

Target: T1, Ubiquitin carboxyl-terminal hydrolase 1/WD repeat-containing protein 48 (Homo sapiens, UniProt O94782+Q8TAF3)
T1 sequence (O94782 whole entry): as the sequence (O94782 whole entry) above
T1 sequence (Q8TAF3 whole entry): as the sequence (Q8TAF3 whole entry, further chain) above
Assay: as above
Conditions: not given

SMILES	IC50
Cc1cnc(-c2ccccc2C2COC2)nc1NCc1ccc(-n2ccnn2)cc1	Not Active
FC(F)(F)c1cccc(-c2nc(NCc3ccc(-c4cccnc4)cc3)c3ccccc3n2)c1	Not Active
FC(F)(F)c1ccc(-c2nc(NCc3ccc(-c4cccnc4)cc3)c3ccccc3n2)cc1	Not Active
Cc1cnc(-c2ccccc2C(C)C)nc1NCC1CCN(C)CC1	Not Active
c1cncc(-c2ccc(CNc3nc(-n4ccnc4)nc4ccccc34)cc2)c1	Not Active
Cc1cnc(-c2ccccc2C2COC2)nc1NCc1ccc(-c2cccnc2)cc1	Not Active
c1cncc(-c2ccc(CNc3nc(C4CCCC4)nc4ccccc34)cc2)c1	Not Active
c1cncc(-c2ccc(CNc3nc(N4CCOCC4)nc4ccccc34)cc2)c1	Not Active
c1cncc(-c2ccc(CNc3nc(N4CCCC4)nc4ccccc34)cc2)c1	Not Active

Target: T1, Ubiquitin carboxyl-terminal hydrolase 1/WD repeat-containing protein 48
Assay: Inhibition of human USP1/UAF1 in human […] cells assessed as increase in Ub-PCNA measured after 4 hrs by Western blotting analysis
Format: cell-based
Conditions: not given

SMILES	inhibition
Cc1cnc(-c2ccccc2C(C)C)nc1NCC1CCN(c2cccnc2)CC1	Dose-dependent effect
FC(F)(F)c1ccccc1-c1nc(NCc2cccs2)c2ccccc2n1	Dose-dependent effect

Target: T1, Ubiquitin carboxyl-terminal hydrolase 1/WD repeat-containing protein 48
Assay: Inhibition of human USP1/UAF1 in human […] cells assessed as increase in Ub-PCNA measured at 1 uM after 4 hrs by Western blotting analysis
Format: cell-based
Conditions: not given

SMILES	Activity
Cc1cnc(-c2ccccc2C(C)C)nc1NCC1CCN(c2cccnc2)CC1	Active

Target: T1, Ubiquitin carboxyl-terminal hydrolase 1/WD repeat-containing protein 48
Assay: Inhibition of human USP1/UAF1 in human H1299 cells assessed as reduction in colony formation up to 25 uM after 7 days
Format: cell-based
Conditions: not given

SMILES	inhibition
Cc1cnc(-c2ccccc2C2COC2)nc1NCc1ccc(-n2ccnn2)cc1	inactive

Source: ChEMBL document CHEMBL3352044, “Synthesis and structure-activity relationship studies of N-benzyl-2-phenylpyrimidin-4-amine derivatives as potent USP1/UAF1 deubiquitinase inhibitors with anticancer activity against nonsmall cell lung cancer” (J Med Chem, 2014)
